Variants at the floor of the assay were thinned out.
B1: tRNA (parent)
chain: GUUCCGUUGGCGUAAUGGUAACGCGUCUCCCUCCUAAGGAGAAGACUGCGGGUUCGAGUCCCGUACGGAACG

Variants of: B1
Experiment: yeast fitness relative to wild type (ratio to wild type); higher = fitter; tRNA-Arg(CCU), competitive growth, 37 C, YPD
In short: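 A pool of Saccharomyces cerevisiae strains, each with a tRNA-Arg(CCU) gene variant at the native genomic locus, was competed in YPD at 37°C for 24 hours across six parallel replicates. The variants had been chemically synthesised at a 3% per-site mutation rate over 69 sites, and gene amplicons before and after competition were read by 100-nucleotide paired-end sequencing. Darwinian fitness relative to wild type rested on changes in genotype frequencies. Genotypes required ≥ 100 starting reads, and estimates < 0.5 were set to 0.5.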

| Variant | yeast fitness |
| --- | --- |
| GUUCCGUUGGUGUAAUGGGAACGCGUCUCCCUCCUAAGGAGAAGACUGCGGAUUCGAGUCCCGUACGGAACG | 0.609 |
| GUUCCGUUGGUGGAAUGGAAAGGCAUCUCCCUCCUAAGGAGAAGACUACGGGUUCGAGUCCCGUACGGUACG | ≤ 0.5 |
| GUUCCGUUGGUGUAAUGGUAACGCGUCUCCCUCCUAAGGAGAAGAGUGCGGGUUCGAGUCUCGUACGGAACG | 0.596 |
| GUUCCGUUGGUGUAAUGGUAACGCGUCUCCCUCCUAAGGAGAAGACUGCGGGUUCGAGUCCCGUACGCUACG | 0.54 |
| GUUCCGUUGGUGUAAUGGUAACGCGUCUCCCUCCUAAGGAGAAGAUUGCGGGUUCGAGUCCCGUUCGGUACG | 0.54 |
| GUUCCGUUGGUGUAAUAGUAACGCGUCUACCUCCUAAGGAGAAGACUGCGGGUUCGAGUCCCGUACGGAACG | ≤ 0.5 |
| GUUCCGUUGGUGUAAUGGUAACGCGUCUCCCUCGUAAGGAGAAGACUGCGGGUUCGAGUCCCGUACGGCACG | 0.535 |
| GUUCCGUUGGUGUAAUGGUAACGCGUCUCCCUCCUAAGGAGAAGACUGCGGGUUCGACUCUCGUACGGAACG | 0.65 |
| GUUCCGUUGGUGUAAUGGUAACGCGUCUCCCUCCUAAGGAGAAGACUGCGGGUUCGAGUCUCGUCCGGAACG | ≤ 0.5 |
| GUUCCGUUGGUGUAAUGGUAACCCGUAUCCCUCCUAAGGAGAAGACUGCGGGUUCGAGUCCCGUACGGUACG | ≤ 0.5 |
| GUUCCGUUGGUGUAAUGGUAACGCGUCUCCCUCCUAAGGAGAAGACUGCGGGUUCGAGUCCCGUAGGGUACG | 0.555 |
| GUUCCGUUGGUAUAAUGGUAACGCGUCUCCUUCCUAAGGAGAAGACUGCGGGUUCGAGUCCCGUACGGAACG | 0.532 |
| GUUCCGUUGGUGUAAUGGAAACGCGUCUGCCUCCUAAGGAGAAGACUGCGGGUUCGAGUCCCGUACGGAACG | 0.704 |
| GUUCCGUUGGUGCAAUGGUCAGGCGUCUCCCUCCUAAGGAGAAGACUGCGGGUUCGAGUCCCGUACGGAACG | ≤ 0.5 |
| GUUCCGUUGGUGUAAUGGUAACGCGUCUCCCUCCUAAGGAGAAGACUGCGGGUUCGAGUCCCGUAUGGGACG | 0.639 |
| GUUCCGUUGGUGUAAUGGUAACGCGUCUCCCUCCUAAGGAGAAGACUGCGGGUUUGAGCCCCGUCCGGAACG | ≤ 0.5 |
| GUUCCGUUGGUGUAAUGGUAACGCGUCUCCCUCCUAAGGAGAAGACUGCGGGUUCAAGUCCGGUACGGAACG | ≤ 0.5 |
| GUUCCGUUGGUGUAAUGGUAACGCGUCUCCCUCCUAAGGAGAAGACUGCGGGUUCAAGUCCAGUACGGAACG | 0.567 |
| GUUCCGUUGGUGUAAUGGUAACGCGUCUCCCUCCUAAGGAAAAGACUGCGGGUUCGAGUCCCGUACGGAACG | 0.902 |

| Variant | yeast fitness |
| --- | --- |
| GUUCCGUUGGUGUAAUGGUAACGCGUCUCCCUCCUAAGCAGAAGACUGCGGGUUCGAGUCCCGUACGCAACG | ≤ 0.5 |
| GUUCCGUUGGUGUAACGGUAACACGUCUCCCUCCUCAGGAGAAGACUGCGGGUUCGAGUCCCGUACGGAACG | ≤ 0.5 |
| GUUCCGUUGGUGUAAUGGUAACGCGUCUCCCUCCUAAGGAGAAGACUGAGGGUUCGCGUCCCGUACGGAACG | ≤ 0.5 |
| GUUCCGUUGGUGUAAUGGUAACGCGUCUCCCUCCUAAGGAGAAGACUGUGGGUUCAAGUCCCGUCCGGAACG | ≤ 0.5 |
| GUUCCGUUGGUGUAAUGGAAACGCGUCUCCCUCCUAAGGAGAUGACUGCGGGUUCGAGACCCAUACGGAACG | ≤ 0.5 |
| GUUCCGUUGGUGUAAUGGCAACGCGUGUCCCUCCUAAGGAGAAGACUGCGGGUUCGAGUCCCGUACGGAACG | 0.66 |
| GUUCCGUUGGUGUAAUGGUAACGCGUCUCCCUCCUAAGGAGAAGACUGCGGGUUCGAUUCACGUACGGAACG | ≤ 0.5 |
| GUUCCGUUGGUGCAAUGGUAACGAGUCUCCCUCCUAAGGAGACGACUGCCGGUUCGAGUCCCGUACGGAACG | ≤ 0.5 |
| GUUCCGUUGGUGUAAUGAUAACGCGUCUCCCUCCUUAGGAGAAGACUGCGGGUUCGAGUCCCGUACGGAACG | ≤ 0.5 |
| GUUCCGUUGGUGGAAUGGAAAGGCAUCUCCCUCCUAAGGAGAAGACUGCGGGUUCGAGUCACGUACGGAACG | ≤ 0.5 |
| GUUCCGUUGGUGUAAUGAUAACGCGUCUCCCUCCUAAGGAGAAGACUACGGGUUCGAGUCCCGUACCGAACG | ≤ 0.5 |
| GUUCCGUUGGUGCAAUGGUAACGCGUCUCUCUCCUAAGGAGAGGACUGCGGGUUCGAGUCCCGUACGGAACG | ≤ 0.5 |
| GUUCCGUUGGUGUAAUGGUAACACGUCUCCCUCCCAAGGAGAAGACUGCGGGUUCGAGUCCCGUACGGAACG | 0.573 |
| GUUCCGUUGGUGUAACGGUAACGUGUCUCCCUCCUAAGGAGAAGACUGCGGGUUCGAGUCCCGUACGGAACG | 0.591 |
| GUUCCGUUGGUGUAAUGGUAACGCGCCUCCCUCCUAAGGAGAAGACUGCGGGUUCGAGUCGCGUCCGGAACG | ≤ 0.5 |
| GUUCCGUUGGUGUAAUGGCAACGCGUCUCCCUCCUAAGGAGAAGACUGCGGGUUCGAGUCGCGUCCGGAACG | ≤ 0.5 |
| GUUCCGUUGGUGUAAUGCUAACGCGUCUCCUUCCUAAGGAGAAGACUGCGGGUUCGAGUCCCGUACGGAACG | ≤ 0.5 |
| GUUCCGUUGGUAUAAUGGUAACGCGUCUCCCUCCUAAGGAGAAGACUGCGCGUUCGAGUCCUGUACGGAACG | ≤ 0.5 |
| GUUCCGUUGGUGUAAUGCUAGCGCGUCUCCCUCCUAAGGAGAAGACUGCGGGUUCGAGUCCCGUACGGAACG | 0.571 |
